# Calls of active or inactive are those of the source. The rule behind the calls is not given here.
# What was measured:
# Focal adhesion kinase 1 = Focal adhesion kinase 1 (Homo sapiens, UniProt Q05397); assay: Inhibition of FAK (unknown origin)
# Method in brief: (§1)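 Biochemical (cell-free) assay within a panel of 24 protein kinases. Results reported as IC50 values. Procedure as described in earlier work.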
# Insulin receptor = Insulin receptor (Homo sapiens, UniProt P06213); assay: Inhibition of INSR (unknown origin); method in brief: as §1
# [1] = molecular target: T1, Receptor-type tyrosine-protein kinase FLT3 (Homo sapiens, UniProt P36888); assay: Inhibition of FLT3 (unknown origin)
# T1 sequence (P36888 whole entry): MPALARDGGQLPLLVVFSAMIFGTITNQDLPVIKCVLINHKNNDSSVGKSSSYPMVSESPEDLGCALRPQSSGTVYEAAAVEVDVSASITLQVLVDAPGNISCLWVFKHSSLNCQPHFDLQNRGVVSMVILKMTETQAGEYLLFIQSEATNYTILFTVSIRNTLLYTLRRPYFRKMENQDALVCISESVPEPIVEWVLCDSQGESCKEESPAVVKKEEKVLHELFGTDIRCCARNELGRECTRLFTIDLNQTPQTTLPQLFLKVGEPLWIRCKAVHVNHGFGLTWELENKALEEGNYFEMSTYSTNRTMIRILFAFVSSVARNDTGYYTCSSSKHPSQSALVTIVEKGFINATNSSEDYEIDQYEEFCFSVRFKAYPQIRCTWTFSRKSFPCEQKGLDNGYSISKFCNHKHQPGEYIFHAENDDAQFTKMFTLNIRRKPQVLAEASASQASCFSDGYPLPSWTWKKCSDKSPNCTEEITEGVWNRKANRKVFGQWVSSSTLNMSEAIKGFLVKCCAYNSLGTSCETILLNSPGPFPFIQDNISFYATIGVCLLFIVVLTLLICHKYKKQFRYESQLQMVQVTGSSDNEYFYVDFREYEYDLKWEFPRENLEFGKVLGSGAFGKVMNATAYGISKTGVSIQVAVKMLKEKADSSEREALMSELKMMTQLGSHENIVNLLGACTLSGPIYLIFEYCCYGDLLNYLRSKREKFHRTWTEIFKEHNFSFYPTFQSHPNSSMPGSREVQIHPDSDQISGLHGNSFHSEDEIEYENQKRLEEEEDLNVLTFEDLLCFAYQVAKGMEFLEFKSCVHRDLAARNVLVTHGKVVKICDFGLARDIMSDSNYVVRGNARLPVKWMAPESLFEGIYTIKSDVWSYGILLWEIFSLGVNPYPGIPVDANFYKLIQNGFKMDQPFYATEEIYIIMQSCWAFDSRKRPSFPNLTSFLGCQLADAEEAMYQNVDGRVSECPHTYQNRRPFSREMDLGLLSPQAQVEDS
# Method in brief: (§2)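 Biochemical (cell-free) assay using a panel of 24 protein kinases. The read-out was the IC50.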
# [2] = molecular target: Receptor tyrosine-protein kinase erbB-2 (Homo sapiens, UniProt P04626); assay: Inhibition of ERBB2 (unknown origin); method in brief: as §1
# [3] = molecular target: Epidermal growth factor receptor (Homo sapiens, UniProt P00533); assay: Inhibition of EGFR (unknown origin); method in brief: as §1
# [4] = molecular target: Mitogen-activated protein kinase kinase kinase 8 (Homo sapiens, UniProt P41279); assay: Inhibition of COT (unknown origin); method in brief: as §2
# [5] = molecular target: Cyclin-dependent kinase 4/cyclin D1 (Homo sapiens, UniProt P11802); assay: Inhibition of CDK4/cyclin-D1 (unknown origin); assay type: protein-complex assay; method in brief: as §1
# [6] = molecular target: Casein kinase II subunit alpha (Homo sapiens, UniProt P68400); assay: Inhibition of CK2-alpha1 (unknown origin); method in brief: as §1
# [7] = molecular target: Cyclin-dependent kinase 2/cyclin A (Homo sapiens, UniProt P24941); assay: Inhibition of CDK2/cyclin-A (unknown origin); assay type: protein-complex assay; method in brief: as §1
# [8] = molecular target: Serine/threonine-protein kinase B-raf (Homo sapiens, UniProt P15056, V600E); assay: Inhibition of B-RAF V600E mutant (unknown origin); method in brief: as §1
# Aurora kinase B = Aurora kinase B (Homo sapiens, UniProt Q96GD4); assay: Inhibition of aurora-B (unknown origin); method in brief: as §1
# Aurora kinase A = molecular target: T2, Aurora kinase A (Homo sapiens, UniProt O14965); assay: Inhibition of aurora-A (unknown origin); method in brief: as §1
# T2 sequence (O14965 whole entry): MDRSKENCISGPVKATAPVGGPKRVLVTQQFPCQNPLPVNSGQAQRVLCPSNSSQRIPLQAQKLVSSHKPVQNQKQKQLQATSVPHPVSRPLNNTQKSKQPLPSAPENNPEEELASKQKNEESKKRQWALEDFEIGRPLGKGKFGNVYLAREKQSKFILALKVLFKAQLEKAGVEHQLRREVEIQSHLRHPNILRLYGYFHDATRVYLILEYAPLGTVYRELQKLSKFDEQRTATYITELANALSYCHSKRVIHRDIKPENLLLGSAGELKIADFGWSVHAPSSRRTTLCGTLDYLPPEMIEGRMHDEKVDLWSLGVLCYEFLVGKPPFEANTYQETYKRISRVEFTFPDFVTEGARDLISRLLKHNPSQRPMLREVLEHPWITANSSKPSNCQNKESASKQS
# [9] = molecular target: T3, NUAK family SNF1-like kinase 1 (Homo sapiens, UniProt O60285); assay: Inhibition of ARK5 (unknown origin); method in brief: as §1
# T3 sequence (O60285 whole entry): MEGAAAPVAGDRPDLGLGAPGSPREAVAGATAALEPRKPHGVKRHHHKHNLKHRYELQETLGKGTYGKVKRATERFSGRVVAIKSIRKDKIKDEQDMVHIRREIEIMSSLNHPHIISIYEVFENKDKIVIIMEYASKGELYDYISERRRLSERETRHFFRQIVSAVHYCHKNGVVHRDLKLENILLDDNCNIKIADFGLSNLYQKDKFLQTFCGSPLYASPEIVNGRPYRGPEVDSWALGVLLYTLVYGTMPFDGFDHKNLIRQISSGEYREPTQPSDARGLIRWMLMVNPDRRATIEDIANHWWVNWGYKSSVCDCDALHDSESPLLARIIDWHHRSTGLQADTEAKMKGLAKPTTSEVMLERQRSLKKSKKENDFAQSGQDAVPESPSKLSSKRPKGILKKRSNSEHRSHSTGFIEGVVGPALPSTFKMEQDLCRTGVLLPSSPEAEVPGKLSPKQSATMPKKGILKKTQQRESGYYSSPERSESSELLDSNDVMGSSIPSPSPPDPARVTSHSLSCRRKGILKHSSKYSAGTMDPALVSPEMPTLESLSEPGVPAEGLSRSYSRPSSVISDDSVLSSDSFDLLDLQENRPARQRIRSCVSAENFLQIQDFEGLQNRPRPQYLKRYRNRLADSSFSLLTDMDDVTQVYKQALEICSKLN
# [10] = molecular target: RAC-alpha serine/threonine-protein kinase (Homo sapiens, UniProt P31749); assay: Inhibition of AKT1 (unknown origin); method in brief: as §1
# L5178Y = assay: Cytotoxicity against mouse L5178Y cells assessed as inhibition of cell proliferation by MTT assay; assay type: functional, cell-based
# [11] = molecular target: Vascular endothelial growth factor receptor 2 (Homo sapiens, UniProt P35968); assay: Inhibition of VEGFR2 (unknown origin); method in brief: as §1
# [12] = molecular target: Vascular endothelial growth factor receptor 3 (Homo sapiens, UniProt P35916); assay: Inhibition of VEGFR3 (unknown origin); method in brief: as §1
# Angiopoietin-1 receptor = Angiopoietin-1 receptor (Homo sapiens, UniProt Q02763); assay: Inhibition of TIE2 (unknown origin); method in brief: as §1
# [13] = molecular target: Proto-oncogene tyrosine-protein kinase Src (Homo sapiens, UniProt P12931); assay: Inhibition of SRC (unknown origin); method in brief: as §1
# [14] = molecular target: T4, Serine/threonine-protein kinase PLK4 (Homo sapiens, UniProt O00444); assay: Inhibition of SAK (unknown origin); method in brief: as §1
# T4 sequence (O00444 whole entry): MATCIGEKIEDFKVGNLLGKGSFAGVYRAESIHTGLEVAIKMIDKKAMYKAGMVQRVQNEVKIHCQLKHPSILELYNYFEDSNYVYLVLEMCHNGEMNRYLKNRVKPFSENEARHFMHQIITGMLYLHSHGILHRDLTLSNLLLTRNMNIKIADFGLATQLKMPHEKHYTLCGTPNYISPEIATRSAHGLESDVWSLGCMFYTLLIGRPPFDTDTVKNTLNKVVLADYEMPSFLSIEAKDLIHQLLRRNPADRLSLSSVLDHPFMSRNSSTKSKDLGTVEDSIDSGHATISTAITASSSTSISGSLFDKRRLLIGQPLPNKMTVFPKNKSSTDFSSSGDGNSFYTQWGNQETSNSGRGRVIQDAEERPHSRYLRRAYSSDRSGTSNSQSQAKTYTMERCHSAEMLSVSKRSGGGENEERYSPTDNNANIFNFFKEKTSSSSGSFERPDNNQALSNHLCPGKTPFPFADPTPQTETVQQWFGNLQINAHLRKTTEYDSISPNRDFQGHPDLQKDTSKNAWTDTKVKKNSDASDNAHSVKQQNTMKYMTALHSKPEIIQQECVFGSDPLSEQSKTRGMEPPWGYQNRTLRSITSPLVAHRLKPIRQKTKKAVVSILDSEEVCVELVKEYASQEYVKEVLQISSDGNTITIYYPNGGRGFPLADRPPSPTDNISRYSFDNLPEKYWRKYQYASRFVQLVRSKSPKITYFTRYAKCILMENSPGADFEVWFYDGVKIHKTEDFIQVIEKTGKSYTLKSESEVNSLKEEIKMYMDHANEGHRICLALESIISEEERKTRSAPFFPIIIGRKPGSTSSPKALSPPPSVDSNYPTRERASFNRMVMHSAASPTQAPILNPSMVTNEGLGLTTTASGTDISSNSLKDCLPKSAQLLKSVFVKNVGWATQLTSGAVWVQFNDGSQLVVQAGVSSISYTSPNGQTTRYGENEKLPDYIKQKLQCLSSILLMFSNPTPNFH
# [15] = molecular target: Serine/threonine-protein kinase PLK1 (Homo sapiens, UniProt P53350); assay: Inhibition of PLK1 (unknown origin); method in brief: as §1
# [16] = molecular target: Hepatocyte growth factor receptor (Homo sapiens, UniProt P08581); assay: Inhibition of MET (unknown origin); method in brief: as §1
# [17] = molecular target: Insulin-like growth factor 1 receptor (Homo sapiens, UniProt P08069); assay: Inhibition of IGF1R (unknown origin); method in brief: as §1
# Ephrin type-B receptor 4 = Ephrin type-B receptor 4 (Homo sapiens, UniProt P54760); assay: Inhibition of EPHB4 (unknown origin); method in brief: as §1
# [18] = molecular target: Platelet-derived growth factor receptor beta (Homo sapiens, UniProt P09619); assay: Inhibition of PDGFR-beta (unknown origin)
# Proto-oncogene tyrosine-protein kinase Src, sequence (P12931 2-536 limits assumed): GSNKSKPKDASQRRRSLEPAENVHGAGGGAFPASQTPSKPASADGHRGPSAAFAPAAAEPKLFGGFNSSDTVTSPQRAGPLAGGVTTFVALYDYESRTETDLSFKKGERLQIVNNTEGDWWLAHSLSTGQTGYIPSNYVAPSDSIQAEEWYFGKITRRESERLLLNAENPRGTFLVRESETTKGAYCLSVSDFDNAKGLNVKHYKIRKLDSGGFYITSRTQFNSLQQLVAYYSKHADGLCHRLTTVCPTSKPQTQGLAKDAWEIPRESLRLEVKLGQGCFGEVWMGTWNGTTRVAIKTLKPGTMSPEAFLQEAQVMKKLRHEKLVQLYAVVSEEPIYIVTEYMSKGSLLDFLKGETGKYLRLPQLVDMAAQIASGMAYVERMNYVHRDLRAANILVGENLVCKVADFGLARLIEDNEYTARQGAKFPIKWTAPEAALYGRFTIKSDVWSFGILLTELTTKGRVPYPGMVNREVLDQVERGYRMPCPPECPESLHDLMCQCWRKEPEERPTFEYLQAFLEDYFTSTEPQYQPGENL
# Insulin receptor, sequence (P06213 28-758 limits assumed): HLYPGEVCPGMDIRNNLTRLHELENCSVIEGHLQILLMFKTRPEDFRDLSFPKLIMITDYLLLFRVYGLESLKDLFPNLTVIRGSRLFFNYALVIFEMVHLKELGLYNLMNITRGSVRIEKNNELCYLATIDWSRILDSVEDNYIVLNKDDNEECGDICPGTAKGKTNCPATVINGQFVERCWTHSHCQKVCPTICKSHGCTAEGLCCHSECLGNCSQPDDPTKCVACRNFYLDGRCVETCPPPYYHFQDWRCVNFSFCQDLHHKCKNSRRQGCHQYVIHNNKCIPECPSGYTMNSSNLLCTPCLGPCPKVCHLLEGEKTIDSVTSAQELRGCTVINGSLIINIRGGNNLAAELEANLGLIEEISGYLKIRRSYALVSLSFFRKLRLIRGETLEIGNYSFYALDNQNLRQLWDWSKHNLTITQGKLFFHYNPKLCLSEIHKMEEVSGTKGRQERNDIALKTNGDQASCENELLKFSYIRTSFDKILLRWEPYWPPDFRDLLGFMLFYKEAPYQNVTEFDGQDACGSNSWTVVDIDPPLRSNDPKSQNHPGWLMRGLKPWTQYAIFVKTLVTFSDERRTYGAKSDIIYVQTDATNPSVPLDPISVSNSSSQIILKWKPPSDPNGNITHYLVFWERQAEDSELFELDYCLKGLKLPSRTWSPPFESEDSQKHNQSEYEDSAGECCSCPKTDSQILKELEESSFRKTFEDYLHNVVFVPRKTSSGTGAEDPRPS
# Insulin receptor, sequence (P06213 763-1382 limits assumed): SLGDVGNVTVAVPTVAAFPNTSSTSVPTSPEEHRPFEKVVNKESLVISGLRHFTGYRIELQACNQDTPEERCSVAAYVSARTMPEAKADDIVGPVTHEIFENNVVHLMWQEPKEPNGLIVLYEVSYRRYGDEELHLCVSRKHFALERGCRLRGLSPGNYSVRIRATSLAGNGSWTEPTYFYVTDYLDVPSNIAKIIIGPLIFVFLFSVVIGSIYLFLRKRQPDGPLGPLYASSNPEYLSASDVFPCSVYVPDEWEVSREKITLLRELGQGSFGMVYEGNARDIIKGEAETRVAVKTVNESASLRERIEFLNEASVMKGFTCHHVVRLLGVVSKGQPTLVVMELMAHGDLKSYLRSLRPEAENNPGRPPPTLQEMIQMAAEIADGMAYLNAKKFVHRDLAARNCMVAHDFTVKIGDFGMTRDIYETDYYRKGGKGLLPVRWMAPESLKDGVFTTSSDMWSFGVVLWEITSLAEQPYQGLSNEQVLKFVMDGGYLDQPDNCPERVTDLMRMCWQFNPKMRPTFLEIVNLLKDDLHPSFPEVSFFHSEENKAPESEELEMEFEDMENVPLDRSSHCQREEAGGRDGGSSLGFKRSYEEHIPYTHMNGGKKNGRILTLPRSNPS
# Mitogen-activated protein kinase kinase kinase 8, sequence (P41279 whole entry): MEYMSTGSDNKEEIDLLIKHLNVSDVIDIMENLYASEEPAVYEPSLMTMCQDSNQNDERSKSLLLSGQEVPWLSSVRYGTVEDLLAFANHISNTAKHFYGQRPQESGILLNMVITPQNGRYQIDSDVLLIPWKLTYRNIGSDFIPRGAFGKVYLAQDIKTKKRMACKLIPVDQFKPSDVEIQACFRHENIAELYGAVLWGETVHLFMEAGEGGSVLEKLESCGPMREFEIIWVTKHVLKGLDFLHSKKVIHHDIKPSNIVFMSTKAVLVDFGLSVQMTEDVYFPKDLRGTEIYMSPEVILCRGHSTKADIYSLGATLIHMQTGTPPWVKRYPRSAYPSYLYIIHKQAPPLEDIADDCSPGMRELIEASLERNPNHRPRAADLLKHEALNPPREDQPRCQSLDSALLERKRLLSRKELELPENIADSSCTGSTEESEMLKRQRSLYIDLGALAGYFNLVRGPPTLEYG
# Receptor tyrosine-protein kinase erbB-2, sequence (P04626 whole entry): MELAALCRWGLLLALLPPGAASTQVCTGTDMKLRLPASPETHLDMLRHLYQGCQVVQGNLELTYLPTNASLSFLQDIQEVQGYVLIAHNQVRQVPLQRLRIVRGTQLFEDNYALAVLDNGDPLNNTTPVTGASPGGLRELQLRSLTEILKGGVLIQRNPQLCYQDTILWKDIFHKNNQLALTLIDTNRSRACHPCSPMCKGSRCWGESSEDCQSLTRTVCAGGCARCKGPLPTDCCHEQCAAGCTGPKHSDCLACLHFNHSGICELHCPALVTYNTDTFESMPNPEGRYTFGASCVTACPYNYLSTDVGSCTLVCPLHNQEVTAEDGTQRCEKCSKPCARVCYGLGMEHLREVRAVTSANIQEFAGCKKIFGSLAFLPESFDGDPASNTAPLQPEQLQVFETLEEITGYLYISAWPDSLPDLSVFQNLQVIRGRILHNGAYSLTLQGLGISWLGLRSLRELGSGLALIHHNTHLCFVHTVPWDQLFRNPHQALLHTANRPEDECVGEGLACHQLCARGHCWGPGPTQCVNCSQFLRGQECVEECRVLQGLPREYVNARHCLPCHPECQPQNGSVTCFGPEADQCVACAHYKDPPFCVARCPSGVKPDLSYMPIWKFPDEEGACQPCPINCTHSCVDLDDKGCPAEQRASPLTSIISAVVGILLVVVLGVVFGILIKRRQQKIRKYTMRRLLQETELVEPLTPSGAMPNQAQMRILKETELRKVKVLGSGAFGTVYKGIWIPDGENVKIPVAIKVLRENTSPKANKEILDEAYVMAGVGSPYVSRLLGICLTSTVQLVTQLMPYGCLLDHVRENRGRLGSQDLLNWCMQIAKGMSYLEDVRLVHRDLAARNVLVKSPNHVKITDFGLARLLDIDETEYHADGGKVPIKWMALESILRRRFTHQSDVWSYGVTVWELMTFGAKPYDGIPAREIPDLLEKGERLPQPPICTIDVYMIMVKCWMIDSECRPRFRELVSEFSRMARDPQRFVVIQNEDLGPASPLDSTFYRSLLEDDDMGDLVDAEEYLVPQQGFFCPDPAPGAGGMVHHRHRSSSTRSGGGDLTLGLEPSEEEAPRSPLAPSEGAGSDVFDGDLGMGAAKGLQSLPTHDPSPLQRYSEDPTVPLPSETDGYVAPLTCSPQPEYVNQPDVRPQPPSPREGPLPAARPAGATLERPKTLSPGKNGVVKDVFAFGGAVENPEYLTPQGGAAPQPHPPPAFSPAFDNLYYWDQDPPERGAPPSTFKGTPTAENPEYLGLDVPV
# Vascular endothelial growth factor receptor 2, sequence (P35968 whole entry): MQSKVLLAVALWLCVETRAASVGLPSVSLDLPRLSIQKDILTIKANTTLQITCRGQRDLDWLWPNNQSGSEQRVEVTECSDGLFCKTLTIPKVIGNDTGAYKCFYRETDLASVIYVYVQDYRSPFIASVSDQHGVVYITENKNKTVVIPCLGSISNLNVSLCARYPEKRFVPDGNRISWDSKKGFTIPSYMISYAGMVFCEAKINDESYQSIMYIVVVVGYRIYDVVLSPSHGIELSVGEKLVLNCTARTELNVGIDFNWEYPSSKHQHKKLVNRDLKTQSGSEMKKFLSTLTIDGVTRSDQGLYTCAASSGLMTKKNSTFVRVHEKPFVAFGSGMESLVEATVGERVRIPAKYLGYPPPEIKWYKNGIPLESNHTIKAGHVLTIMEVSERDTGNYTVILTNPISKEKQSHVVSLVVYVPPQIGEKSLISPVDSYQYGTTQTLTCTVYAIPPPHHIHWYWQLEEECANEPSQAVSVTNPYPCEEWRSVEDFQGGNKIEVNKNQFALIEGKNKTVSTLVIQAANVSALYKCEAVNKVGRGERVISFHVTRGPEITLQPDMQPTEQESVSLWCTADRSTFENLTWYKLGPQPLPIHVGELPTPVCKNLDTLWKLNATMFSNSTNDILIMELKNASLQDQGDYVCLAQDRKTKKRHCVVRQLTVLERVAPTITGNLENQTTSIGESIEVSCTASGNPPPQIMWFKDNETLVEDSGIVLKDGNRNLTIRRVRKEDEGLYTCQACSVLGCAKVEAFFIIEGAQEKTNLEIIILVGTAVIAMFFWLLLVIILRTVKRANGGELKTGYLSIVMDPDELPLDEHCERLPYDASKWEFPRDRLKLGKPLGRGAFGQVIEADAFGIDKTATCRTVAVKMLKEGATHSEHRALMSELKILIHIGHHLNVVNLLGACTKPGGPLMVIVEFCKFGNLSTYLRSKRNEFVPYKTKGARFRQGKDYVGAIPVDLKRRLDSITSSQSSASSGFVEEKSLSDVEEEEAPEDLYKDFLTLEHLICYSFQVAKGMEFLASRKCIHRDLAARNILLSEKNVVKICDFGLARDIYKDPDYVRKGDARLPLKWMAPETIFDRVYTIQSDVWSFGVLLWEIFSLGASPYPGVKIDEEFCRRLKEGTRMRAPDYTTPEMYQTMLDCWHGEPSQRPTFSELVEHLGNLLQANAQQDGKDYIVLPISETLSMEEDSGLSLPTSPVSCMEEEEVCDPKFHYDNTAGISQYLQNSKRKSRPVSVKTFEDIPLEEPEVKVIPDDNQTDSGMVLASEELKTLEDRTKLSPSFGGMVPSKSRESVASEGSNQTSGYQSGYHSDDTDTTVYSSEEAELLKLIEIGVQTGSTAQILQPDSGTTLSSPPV
SMILES,IC50 (Focal adhesion kinase 1),IC50 (Insulin receptor),IC50 [2],IC50 [3],IC50 [5],IC50 [7],IC50 [8],IC50 (Aurora kinase B),IC50 (Aurora kinase A),IC50 [9],IC50 [11],IC50 [12],IC50 (Angiopoietin-1 receptor),IC50 [13],IC50 [14],IC50 [16],IC50 [17],IC50 [1],IC50 [4],IC50 (L5178Y),other results
O=C1NCCc2cc(Br)c(O)c(c2)Oc2c(Br)cc(cc2Br)CCNC(=O)/C(=N/O)Cc2cc(Br)c(O)c(c2)Oc2c(Br)cc(cc2Br)C/C1=N\O [BASTADIN 6],,,7000 nM,2000 nM,3600 nM,,,2900 nM,1700 nM,,,,,,,,,5300 nM,4800 nM,1500 nM,
O=C1N/C=C/c2ccc(c(Br)c2)Oc2cc(cc(Br)c2O)CCNC(=O)/C(=N/O)Cc2ccc(c(Br)c2)Oc2cc(cc(Br)c2O)C/C1=N\O [BASTADIN 7],7300 nM,4400 nM,2800 nM,1500 nM,2600 nM,,4400 nM,2600 nM,3900 nM,3200 nM,1300 nM,3200 nM,1800 nM,2000 nM,1900 nM,2800 nM,1700 nM,2900 nM,3300 nM,5300 nM,IC50 (Ephrin type-B receptor 4): 7700 nM; IC50 [18]: 10200 nM
O=C1N/C=C/c2ccc(c(Br)c2)Oc2cc(ccc2O)CCNC(=O)/C(=N/O)Cc2cc(Br)c(c(Br)c2)Oc2cc(cc(Br)c2O)C/C1=N\O [BASTADIN 11],,,,,,,,,,,,,,,,,,,,3700 nM,

# More lines, main results first:
IC50 (Focal adhesion kinase 1),IC50 (Insulin receptor),IC50 [2],IC50 [3],IC50 [5],IC50 [7],IC50 [8],IC50 (Aurora kinase B),IC50 (Aurora kinase A),IC50 [9],IC50 [11],IC50 [12],IC50 (Angiopoietin-1 receptor),IC50 [13],IC50 [14],IC50 [16],IC50 [17],SMILES,IC50 [1],IC50 [4],IC50 (L5178Y),other results
2100 nM,2900 nM,2100 nM,1300 nM,1500 nM,1600 nM,2700 nM,500 nM,100 nM,1800 nM,1200 nM,2800 nM,800 nM,1900 nM,4100 nM,1100 nM,2300 nM,O=C(NCCc1ccc(O)c(Br)c1)/C(Cc1cc(Br)c(O)c(-c2cc(C/C(=N/O)C(=O)NCCc3ccc(O)c(Br)c3)cc(Br)c2O)c1)=N\O [BASTADIN 3],2400 nM,1600 nM,,IC50 [6]: 4100 nM; IC50 [10]: 1900 nM; inhibition (L5178Y): inactive; IC50 [15]: 3900 nM
,,4500 nM,2900 nM,4000 nM,,,1600 nM,1300 nM,,,,,,,,,O=C1NCCc2ccc(O)c(c2)Oc2c(Br)cc(cc2Br)CCNC(=O)/C(=N/O)Cc2cc(Br)c(O)c(c2)Oc2c(Br)cc(cc2Br)C/C1=N\O [BASTADIN 16],,,1900 nM,
3500 nM,1400 nM,2100 nM,600 nM,1400 nM,6500 nM,1700 nM,2300 nM,2600 nM,1700 nM,600 nM,1600 nM,600 nM,700 nM,700 nM,800 nM,1000 nM,O=C(NCCc1ccc(O)c(Br)c1)/C(Cc1cc(Br)c(O)c(Oc2ccc(CCNC(=O)/C(Cc3cc(Br)c(O)c(-c4cc(C/C(=N\O)C(=O)NCCc5ccc(O)c(Br)c5)cc(Br)c4O)c3)=N/O)cc2Br)c1)=N/O [SESQUIBASTADIN 1],1400 nM,1300 nM,,IC50 (Ephrin type-B receptor 4): 3400 nM; inhibition (L5178Y): inactive; IC50 [15]: 6400 nM; IC50 [18]: 4000 nM
